Compound activity (PubChem BioAssay)
An excerpt weighted towards active compounds, which were near 1.8% of everything screened.
TLR9-MyD88 block = blocks human TLR9 binding to MyD88; 340,000 tested, 0.21% active; Q9NR96+Q99836; CHO BLA complementation TLR9-MyD88, CCF4 FRET ratio; inhibition, % at 4.98 µM;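 active = inhibition above the mean over all tested compounds plus 3 SD, cut at about 21% in these data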;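 also: 0% = DMSO only wells and 100% = clavulanate BLA inhibitor control wells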
TLR4 MyD88 comp = inhibitors of human TLR4-MyD88 binding; HeLa CL3-4 TLR4/MyD88 BLA complementation, FRET ratio; inhibition, % at 8.4 µM; 200,000 tested, 0.18% active; in the data active = inhibition above about 25%;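 also: 0% = vehicle and 100% = reference inhibitor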
MC4R ag barr = human MC4R agonism via beta-arrestin; P32245; U2OS MC4R beta-arrestin complementation, luminescence; percent of melanotan II response, DMSO zero; activation, % at 8.9 µM; 360,000 tested, 0.98% active; AID 540308;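 active = activation above a per-plate cutoff, the mean activation of sample wells on that plate plus 3 SD, cut at about 8% in these data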
MC4R antag cAMP = human MC4R antagonism in cAMP assay; P32245; MC4R-expressing cells, MTII-stimulated cAMP, LANCE TR-FRET; inhibition, % at 6.5 µM; 360,000 tested, 0.48% active; AID 540295;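 active = inhibition above its plate's cutoff, the mean of tested wells on that plate plus 3 SD, cut at about 29% in these data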;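 also: 0% = Melanotan II alone and 100% = Melanotan II plus saturating MCL0020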
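Assay system: U2OS cells stably expressing human melanocortin 4 receptor (MC4R) / Dosing: 6.5 µM / Timing: compound 30 min, challenge 1 h, detection 1 h / Measured by: Eu-cAMP/anti-cAMP TR-FRET, emission 671 nm / Replicates: singlicate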
NOD2-RIPK2 inh = NOD2-RIPK2 protein interaction inhibition. CHO BLA complementation NOD2-RIPK2, CCF4 ratio. inhibition, % at 4.98 µM. 360,000 tested, 0.38% active; in the data active = inhibition above about 21%;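 also: 0% = vehicle only and 100% = reference blocker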
MC4R barr conf = human MC4R beta-arrestin agonism confirmation; activation, % at 8.9 µM; shares compounds with MC4R ag barr; 2,400 tested, 31% active; U2OS MC4R beta-arrestin recruitment, luminescence; scaled DMSO 0%, Melanotan II 100%;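 active = mean activation across replicates above the hit cutoff set in the earlier primary screen, cut at about 8% in these data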
MOR-DOR barr ag = counter-screen for MC4R agonists: agonists of mu-delta opioid heterodimer | shares compounds with MC4R ag barr | U2OS PathHunter beta-arrestin, beta-gal luminescence; percent of deltorphin B response, DMSO zero | activation, % at 9.2 µM | 2,400 tested, 5.8% active | AID 602194;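 active = mean activation across replicates exceeds the hit threshold derived in the earlier primary screen, cut at about 18% in these data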;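 also: 100% = deltorphin B at 0.9 µM final and 0% = DMSO alone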
Target sequence (P35372 whole entry, looked up): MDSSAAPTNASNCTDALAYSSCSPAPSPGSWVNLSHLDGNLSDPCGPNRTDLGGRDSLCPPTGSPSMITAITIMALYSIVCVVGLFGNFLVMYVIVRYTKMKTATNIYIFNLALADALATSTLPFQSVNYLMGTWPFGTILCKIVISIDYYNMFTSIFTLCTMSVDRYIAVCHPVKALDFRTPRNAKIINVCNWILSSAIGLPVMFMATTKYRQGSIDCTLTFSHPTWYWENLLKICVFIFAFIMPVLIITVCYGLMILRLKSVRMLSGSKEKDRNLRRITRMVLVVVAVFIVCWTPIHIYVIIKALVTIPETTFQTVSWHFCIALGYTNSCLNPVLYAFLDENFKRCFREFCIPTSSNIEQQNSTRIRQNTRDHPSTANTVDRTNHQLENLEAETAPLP
Target sequence (P41143 whole entry, looked up): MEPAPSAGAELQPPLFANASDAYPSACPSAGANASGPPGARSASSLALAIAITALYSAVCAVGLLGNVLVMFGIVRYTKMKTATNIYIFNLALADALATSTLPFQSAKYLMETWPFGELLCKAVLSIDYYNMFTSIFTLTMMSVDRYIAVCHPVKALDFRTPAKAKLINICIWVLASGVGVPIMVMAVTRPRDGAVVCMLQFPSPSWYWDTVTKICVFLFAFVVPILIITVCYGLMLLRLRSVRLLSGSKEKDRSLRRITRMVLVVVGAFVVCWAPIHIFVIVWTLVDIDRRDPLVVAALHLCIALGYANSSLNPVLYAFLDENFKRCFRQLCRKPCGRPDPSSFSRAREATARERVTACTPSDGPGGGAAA
The depositor's hits bear a star; . = not tested or not shown.

SMILES	TLR9-MyD88 block	TLR4 MyD88 comp	MC4R ag barr	MC4R antag cAMP	NOD2-RIPK2 inh	MC4R barr conf	MOR-DOR barr ag
O=C(O)c1ccc(C(=O)C(=O)c2ccccc2)cc1	-9	.	2	-1	-13	.	.
O=C(/C=C/c1ccccc1)NCCc1c[nH]c2ccccc12	-3	.	0	-2	0	.	.
COC(=O)c1ccc(COC(=O)c2ccc(CS(=O)(=O)c3ccc(C)cc3)cc2)cc1	-7	7	1	3	-11	.	.
Cc1ccc(NC(=O)CCNC(=O)c2ccccc2Cl)cc1S(=O)(=O)N1CCOCC1	1	.	-1	7	-11	.	.
CCCC(C(=O)NC1CCCC1)N(Cc1ccccc1Cl)C(=O)c1snc(C(N)=O)c1N (centres undefined)	5	.	-1	13	-1	.	.
CCOc1ccc(Cl)cc1-c1cc(C(=O)NC(C)C)[nH]n1	.	.	1	-2	1	.	.
CC(CCc1ccccc1)NC(=O)c1ccc(NC(=O)c2ccc(Cl)cc2Cl)cc1 (centres undefined)	8	2	9.9*	1	3	7	6
O=C(COC(=O)/C=C/c1ccc([N+](=O)[O-])cc1)NC(=O)NC1CCCCC1	-6	.	19*	-3	1	7	13
COc1ccc(Nc2oc(-c3ccc(Cl)cc3)nc2C#N)cc1	-5	6	18*	-12	6	3	8
Cc1cccnc1C(c1ccc(F)cc1)N(C)C(=O)C1CCN(CCOc2ccc(Cl)cc2Cl)CC1 (centres undefined)	.	.	11*	7	-5	18*	10
O=C(O)/C=C\C(=O)Nc1ccc(Oc2ccccc2)cc1	-1	6	-1	3	1	.	.
CCN(CCNCC(O)COc1ccccc1C(C)C)c1cccc(C)c1 (centres undefined)	5	.	16*	8	8	12*	12
Cc1ccc2oc(-c3ccc(NC(=O)CC(C)C)cc3)nc2c1	-4	-8	14*	3	-1	-2	3
O=[N+]([O-])c1cc(/C=N/O)ccc1SCc1ccccc1Cl	9	-12	18*	-13	2	6	6
CC(=O)CSc1nc2ccc(Nc3nc(N4CCOCC4)nc(N4CCOCC4)n3)cc2s1	-9	1	-1	2	1	.	.
COCCN1C(=O)c2ccccc2C1c1nc2ccccc2[nH]1 (centres undefined)	.	.	.	.	-5	.	.
Cn1c(CCCOc2ccc(Cl)cc2Cl)nnc1SCC(=O)Nc1ccc(F)c(Cl)c1	3	3	7	4	-1	.	.
COc1ccc(/C=C2/SC(=S)N(Cc3ccccc3)C2=O)cc1O	6	.	12*	7	-4	8	5
Cc1cccc(C(C)C)c1NC(=O)COC(=O)c1cccc(S(=O)(=O)N2CCc3ccccc3C2)c1	-1	0	18*	-6	1	8.6*	7
CCCCC(=O)Nc1cccc(NC(=S)NC(=O)COc2ccccc2Cl)c1	16	-16	18*	2	-6	13*	2
C/C(=C\CNc1ncnc2nc[nH]c12)CO	11	.	-2	11	-3	.	.
COc1ccc(NC(=O)c2c(NC(=O)CNCc3ccco3)sc3c2CCC3)c(OC)c1	-8	-8	-1	2	-9	.	.
Cc1ccccc1OCc1nc(-c2ccc(NC(=O)c3ccco3)cc2)no1	4	9	23*	4	3	0	5
COc1ccc(-c2csc(NC(=O)COC(=O)c3ccco3)n2)cc1	2	2	11*	7	-3	4	3
CCOc1ccc(-c2cc(NC(=O)Cn3ncc4c3-c3ccccc3OC4)on2)cc1OCC	4	-8	16*	8	-1	3	8
SMILES	TLR9-MyD88 block	TLR4 MyD88 comp	MC4R ag barr	MC4R antag cAMP	NOD2-RIPK2 inh	MC4R barr conf	MOR-DOR barr ag
COc1ccc(C(=O)Nc2nnc(Cc3ccccc3)s2)c(OC)c1	11	.	15*	-10	-2	-1	7
CC1CCCCC1NC(=O)CCC(=O)N1CCOc2ccc(Cl)cc21 (centres undefined)	-3	.	-1	3	11	.	.
O=C(Nc1ccccc1Cl)C1CCN(S(=O)(=O)c2cccc3nonc23)CC1	-6	.	3	-4	2	.	.
OC(c1ccccc1)c1nc(/C=C/c2ccccc2)cs1 (centres undefined)	.	.	0	7	-4	.	.
O=c1c2cnn(-c3ccc(F)cc3)c2ncn1Cc1ccccc1	4	9	14*	3	1	0	4
Cc1onc(-c2c(F)cccc2Cl)c1C(=O)O/N=C(\N)c1ccc([N+](=O)[O-])o1	2	.	-1	7	-6	.	.
Cc1ccc(S(=O)(=O)N2CC(O)CC2C(=O)OCC(=O)Nc2ccc([N+](=O)[O-])cc2C(F)(F)F)cc1C (centres undefined)	-6	.	1	13	-3	.	.
COc1ccc2c(c1)c1nc3ccccc3nc1n2Cc1ccc(OC)c(OC)c1	10	4	11*	7	7	1	3
O=S(=O)(c1ccc(F)cc1)c1nc(-c2ccccc2F)oc1N1CCCCC1	6	12	0	6	-5	.	.
COc1cccc(-c2cc(NC=O)c3ncc(-c4ccc(F)c(Cl)c4)n3c2)c1	.	.	16*	8	4	10*	6
COc1ccc2c(c1)CCc1c(C(=O)NCCc3ccc(OC)c(OC)c3)noc1-2	-4	16	20*	-7	-18	6	3
CCCn1nnc(NC(=O)c2ccc(-c3cc(Cl)ccc3Cl)o2)n1	2	1	9.6*	2	-6	8	3
O=C(NC(=S)NCc1ccc(-c2nc3ccccc3s2)cc1)c1ccco1	3	-10	28*	-2	-3	6	2
CN(C)c1cccc(NC(=O)C2Cc3c(-c4cccnc4)ccnc3O2)c1 (centres undefined)	.	.	-1	4	3	.	.
COc1ccc(NC(=O)Cn2cnc3c(cnn3-c3ccc(C)c(C)c3)c2=O)c(OC)c1	-8	-14	12*	0	-2	15*	7
CCOc1cc(C(=O)NCCCNC(=O)c2cc(OCC)c(OCC)c(OCC)c2)cc(OCC)c1OCC	-13	.	2	12	-2	.	.
CCCCCCCCCCCCCCCC(=O)NCCO	1	.	12*	3	-2	0	2
COc1cccc(OC)c1C(=O)Nc1nc(COc2ccccc2)cs1	-2	4	12*	-1	-6	0	3
Cc1ccc(Sc2ccc(/C=N/O)cc2[N+](=O)[O-])cc1	4	-7	2	-1	8	.	.
Cc1cccc(C)c1NC(=O)C(c1ccccc1)n1c(=O)c(-c2ccccc2)nc2ccccc21 (centres undefined)	.	.	.	.	-13	.	.
